Reference: ChEMBL document CHEMBL1155362, “Synthesis, characterization and derivatization of some novel types of mono- and bis-imidazolidineiminothiones and imidazolidineiminodithiones with antitumor, antiviral, antibacterial and antifungal activities--part I” (Eur J Med Chem, 2009)
Values after ≈ are worked out from the molar mass of the structure shown. Active and inactive are the calls of the source. No cut-off for these calls is given here.

What was measured:
Candida albicans [1] = test: Antifungal activity against Candida albicans IMRU 3669 at 2.5 mg/ml by agar disk diffusion assay; format: functional; settings: read-out: DIZ
How it was run: (§1)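 Fungi maintained on Czapek's Dox agar; agar well diffusion with 1 cm wells and […] of each concentration (1, 2.5, 5 mg/mL) in DMF; inhibition zone diameter measured.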

HCT-116 [2] = test: Cytotoxicity against human HCT116 cells assessed as reduction in surviving fraction at 10.0 ug/ml after 48 hrs by SRB assay; format: functional, cell-based
How it was run: (§2)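 HCT116 cells seeded at 10⁴ per well and allowed to attach for 24 h; exposed to 0, 1, 2.5, 5 or 10 in triplicate for 48 h at 37 °C in 5% CO₂; fixed and stained with sulforhodamine B; bound dye recovered in Tris EDTA and read on an ELISA reader; surviving fraction plotted against concentration.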

Aspergillus niger [3] = test: Antifungal activity against Aspergillus niger Ferm-BAM C-21 at 2.5 mg/ml by agar disk diffusion assay; format: functional; settings: read-out: DIZ; how it was run: as §1
U-251 [4] = test: Cytotoxicity against human U251 cells assessed as reduction in surviving fraction at 10.0 ug/ml after 48 hrs by SRB assay; format: functional, cell-based
How it was run: (§3)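 Cells seeded at 10⁴ cells/well and left 24 h to attach, then exposed to […] in triplicate wells per dose. Incubation 48 h, 37 °C, 5% CO₂. Cells fixed and stained with sulforhodamine B, excess dye removed with acetic acid, bound dye taken up in Tris EDTA and read on an ELISA reader. Surviving fraction plotted against concentration.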

HCT-116 [5] = test: Cytotoxicity against human HCT116 cells assessed as reduction in surviving fraction at 2.5 ug/ml after 48 hrs by SRB assay; format: functional, cell-based; how it was run: as §2
Bacillus subtilis [6] = test: Antibacterial activity against Bacillus subtilis NCIB 3610 at 5 mg/ml by agar disk diffusion assay; format: functional; settings: Bacillus subtilis, NCIB 3610; read-out: DIZ
Candida albicans [7] = test: Antifungal activity against Candida albicans IMRU 3669 by macrotube dilution assay; format: functional
How it was run: (§4)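 Macrotube twofold dilution per NCCLS/CLSI guidelines for fungi; 2 mg compound in 2.0 mL DMF, serially diluted across 14 tubes of Czapek's Dox medium, with a control tube; inoculum added to halve the concentration; 30 °C for 72 h; MIC is the lowest concentration without visible growth.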

MCF7 [8] = test: Cytotoxicity against human MCF7 cells assessed as reduction in surviving fraction at 5.0 ug/ml after 48 hrs by SRB assay; format: functional, cell-based; how it was run: as §3
Bacillus subtilis [9] = test: Antibacterial activity against Bacillus subtilis NCIB 3610 at 1 mg/ml by agar disk diffusion assay; format: functional; settings: Bacillus subtilis, NCIB 3610; read-out: DIZ
Bacillus subtilis [10] = test: Antibacterial activity against Bacillus subtilis NCIB 3610 at 2.5 mg/ml by agar disk diffusion assay; format: functional; settings: Bacillus subtilis, NCIB 3610; read-out: DIZ
MCF7 [11] = test: Cytotoxicity against human MCF7 cells assessed as surviving fraction after 48 hrs by SRB assay; format: functional, cell-based; settings: Homo sapiens, MCF7, 48 h; read-out: IC50; how it was run: as §3
HCT-116 [12] = test: Cytotoxicity against human HCT116 cells assessed as reduction in surviving fraction at 1 ug/ml after 48 hrs by SRB assay; format: functional, cell-based; how it was run: as §2
Candida albicans [13] = test: Antifungal activity against Candida albicans IMRU 3669 at 5 mg/ml by agar disk diffusion assay; format: functional; settings: Candida albicans, IMRU 3669; read-out: DIZ; how it was run: as §1
Candida albicans [14] = test: Antifungal activity against Candida albicans IMRU 3669 at 1 mg/ml by agar disk diffusion assay; format: functional; settings: read-out: DIZ; how it was run: as §1
HeLa = test: Cytotoxicity against human HeLa cells assessed as surviving fraction after 48 hrs by SRB assay; format: functional, cell-based; settings: Homo sapiens, HeLa, 48 h; read-out: IC50; how it was run: as §3
U-251 [15] = test: Cytotoxicity against human U251 cells assessed as surviving fraction after 48 hrs by SRB assay; format: functional, cell-based; settings: Homo sapiens, U-251, 48 h; read-out: IC50; how it was run: as §3
U-251 [16] = test: Cytotoxicity against human U251 cells assessed as reduction in surviving fraction at 1 ug/ml after 48 hrs by SRB assay; format: functional, cell-based; how it was run: as §3
[17] = Antitumor activity against mouse EAC cells assessed as inhibition of cell viability at 25 ug/ml after 2 hrs by trypan blue exclusion assay; format: functional; settings: Ehrlich
How it was run: (§5)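 EAC cells aspirated from ascitic fluid of inoculated mice and diluted in saline; 0.1 mL cell suspension, 0.8 mL RPMI 1640 and 0.1 mL compound (25, 50 or 100) incubated 2 h at 37 °C; non-viable cells counted by trypan blue exclusion; % non-viable = dead/total × 100.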

Pseudomonas aeruginosa [18] = test: Antibacterial activity against Pseudomonas aeruginosa NCIB 9016 at 2.5 mg/ml by agar disk diffusion assay; format: functional; settings: Pseudomonas aeruginosa, NCIB 9016; read-out: DIZ
Klebsiella pneumoniae = test: Antimicrobial activity against Klebsiella pneumoniae NCIMB 9111 by macrotube dilution assay; format: functional
HepG2 = test: Cytotoxicity against human HepG2 cells assessed as surviving fraction after 48 hrs by SRB assay; format: functional, cell-based; settings: hepg2; how it was run: as §3
Bacillus subtilis [19] = test: Antimicrobial activity against Bacillus subtilis NCTC 1040 by macrotube dilution assay; format: functional
MCF7 [20] = test: Cytotoxicity against human MCF7 cells assessed as reduction in surviving fraction at 1 ug/ml after 48 hrs by SRB assay; format: functional, cell-based; how it was run: as §3
[21] = Antitumor activity against mouse EAC cells assessed as inhibition of cell viability at 100 ug/ml after 2 hrs by trypan blue exclusion assay; format: functional; settings: Ehrlich; how it was run: as §5
Hepatovirus A = test: Antiviral activity against Hepatitis A virus infected african green monkey Vero cells at 10^-4 dilution of 5 mg/ml by plaque formation assay; format: functional
How it was run: (§6)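 Compound dilutions prepared from a 5 mg/mL DMSO stock, using the maximum non-toxic dilution for Vero cells over 3 days; 0.1 mL virus (10³) mixed with 0.1 mL compound for 1 h at room temperature; mixture inoculated onto washed Vero monolayers in 12-well plates and adsorbed at 37 °C; 2× MEM/agarose overlay applied; read-out % reduction in plaque count versus untreated virus control.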

U-251 [22] = test: Cytotoxicity against human U251 cells assessed as reduction in surviving fraction at 5.0 ug/ml after 48 hrs by SRB assay; format: functional, cell-based; how it was run: as §3
Pseudomonas aeruginosa [23] = test: Antibacterial activity against Pseudomonas aeruginosa NCIB 9016 at 1 mg/ml by agar disk diffusion assay; format: functional; settings: Pseudomonas aeruginosa, NCIB 9016; read-out: DIZ
Pseudomonas aeruginosa [24] = test: Antibacterial activity against Pseudomonas aeruginosa NCIB 9016 at 5 mg/ml by agar disk diffusion assay; format: functional; settings: Pseudomonas aeruginosa, NCIB 9016; read-out: DIZ
HCT-116 [25] = test: Cytotoxicity against human HCT116 cells assessed as surviving fraction after 48 hrs by SRB assay; format: functional, cell-based; settings: Homo sapiens, HCT-116, 48 h; read-out: IC50; how it was run: as §3
Salmonella typhi = test: Antimicrobial activity against Salmonella typhi NCIMB 9331 by macrotube dilution assay; format: functional, Salmonella enterica subsp. enterica serovar Typhi; settings: Salmonella enterica
U-251 [26] = test: Cytotoxicity against human U251 cells assessed as reduction in surviving fraction at 2.5 ug/ml after 48 hrs by SRB assay; format: functional, cell-based; how it was run: as §3
Coxsackievirus B4 = test: Antiviral activity against Coxsackievirus B4 infected african green monkey Vero cells at 10^-4 dilution of 5 mg/ml by plaque formation assay; format: functional, organism-based; how it was run: as §6
HCT-116 [27] = test: Cytotoxicity against human HCT116 cells assessed as reduction in surviving fraction at 5.0 ug/ml after 48 hrs by SRB assay; format: functional, cell-based; how it was run: as §2
Aspergillus niger [28] = test: Antifungal activity against Aspergillus niger Ferm-BAM C-21 at 1 mg/ml by agar disk diffusion assay; format: functional; settings: read-out: DIZ; how it was run: as §1
MCF7 [29] = test: Cytotoxicity against human MCF7 cells assessed as reduction in surviving fraction at 10.0 ug/ml after 48 hrs by SRB assay; format: functional, cell-based; how it was run: as §3
Aspergillus niger [30] = test: Antifungal activity against Aspergillus niger Ferm-BAM C-21 at 5 mg/ml by agar disk diffusion assay; format: functional; settings: read-out: DIZ; how it was run: as §1
MCF7 [31] = test: Cytotoxicity against human MCF7 cells assessed as reduction in surviving fraction at 2.5 ug/ml after 48 hrs by SRB assay; format: functional, cell-based; how it was run: as §3
Staphylococcus aureus = test: Antimicrobial activity against Staphylococcus aureus NCTC 7447 by macrotube dilution assay; format: functional
Human alphaherpesvirus 1 = test: Antiviral activity against HSV1 infected african green monkey Vero cells at 10^-4 dilution of 5 mg/ml by plaque formation assay; format: functional; how it was run: as §6
[32] = Antitumor activity against mouse EAC cells assessed as inhibition of cell viability at 50 ug/ml after 2 hrs by trypan blue exclusion assay; format: functional; settings: Ehrlich; how it was run: as §5
Aspergillus niger [33] = test: Antifungal activity against Aspergillus niger Ferm-BAM C-21 by macrotube dilution assay; format: functional; how it was run: as §4

## N=C1C(=S)N(c2ccc(Br)cc2)C(=S)N1c1ccc(Br)cc1
Candida albicans [1]
  zone of inhibition at 2500 µg/mL: 20 mm
HCT-116 [2]
  Activity: Active
Aspergillus niger [3]
  zone of inhibition at 2500 µg/mL: 18 mm
U-251 [4]
  Activity: Active
HCT-116 [5]
  Activity: Active
Bacillus subtilis [6]
  zone of inhibition at 5000 µg/mL: 32 mm
Candida albicans [7]
  MIC: 1.95 µg/mL (≈ 4.28 µM)
MCF7 [8]
  Activity: Active
Bacillus subtilis [9]
  zone of inhibition at 1000 µg/mL: 21 mm
Bacillus subtilis [10]
  zone of inhibition at 2500 µg/mL: 25 mm
MCF7 [11]
  IC50: 3.09 µg/mL (≈ 6.79 µM)
HCT-116 [12]
  Activity: Active
Candida albicans [13]
  zone of inhibition at 5000 µg/mL: 23 mm
Candida albicans [14]
  zone of inhibition at 1000 µg/mL: 18 mm
HeLa
  IC50: 8.93 µg/mL (≈ 19.6 µM)
U-251 [15]
  IC50: 1.28 µg/mL (≈ 2.81 µM)
U-251 [16]
  Activity: Active
[17]
  inhibition at 25 µg/mL: 50%
Pseudomonas aeruginosa [18]
  zone of inhibition at 2500 µg/mL: 19 mm
Klebsiella pneumoniae
  MIC: 7.8 µg/mL (≈ 17.1 µM)
HepG2
  IC50: Not Active
Bacillus subtilis [19]
  MIC: 3.9 µg/mL (≈ 8.57 µM)
MCF7 [20]
  Activity: Active
[21]
  inhibition at 100 µg/mL: 90%
Hepatovirus A
  Activity: inactive
U-251 [22]
  Activity: Active
Pseudomonas aeruginosa [23]
  zone of inhibition at 1000 µg/mL: 18 mm
Pseudomonas aeruginosa [24]
  zone of inhibition at 5000 µg/mL: 21 mm
HCT-116 [25]
  IC50: 4.56 µg/mL (≈ 10 µM)
Salmonella typhi
  MIC: 1.95 µg/mL (≈ 4.28 µM)
U-251 [26]
  Activity: Active
Coxsackievirus B4
  Activity: inactive
HCT-116 [27]
  Activity: Active
Aspergillus niger [28]
  zone of inhibition at 1000 µg/mL: 15 mm
MCF7 [29]
  Activity: Active
Aspergillus niger [30]
  zone of inhibition at 5000 µg/mL: 20 mm
MCF7 [31]
  Activity: Active
Staphylococcus aureus
  MIC: 15.6 µg/mL (≈ 34.3 µM)
Human alphaherpesvirus 1
  Activity: 50%
[32]
  inhibition at 50 µg/mL: 70%
Aspergillus niger [33]
  MIC: 0.49 µg/mL (≈ 1.08 µM)
